Data from publication PMC12322058 (Scientific Reports, 2025).

Legend:
[1] = Tissue distribution after IV administration; type: in vivo, Sprague-Dawley male rats; details: for AUC0 − t: 5 mg/kg IV, rats; for Cmax: male, Sprague-Dawley, rat, iv, 5 mg/kg
Procedure, shortened: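 Male Sprague-Dawley rats (8–12 weeks), 27 per group (free drug or one of two nanoparticle formulations), 3 rats at each of nine time points. Single 5 mg/kg IV dose. CO2 euthanasia; tissues excised, saline-rinsed, homogenized 1:4 in PBS pH 7.4, stored at −85 °C. LC-MS/MS against matrix-matched calibration (1.03–1026.00 ng/mL). Noncompartmental AUC0–t and Cmax; Kp as tissue/plasma AUC ratio; means reported.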

[2] = Plasma pharmacokinetics after IV administration; type: in vivo, Sprague-Dawley male rats; details: male, Sprague-Dawley, rat, 5 mg/kg
Procedure, shortened: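 Male Sprague-Dawley rats (8–12 weeks) received 5 mg/kg IV. Blood was taken retro-orbitally under isoflurane into K2EDTA at 0.08–24 h (nine points, 3 rats each), and plasma was stored at -85 °C. LC-MS/MS quantification used a 1.03–1026.00 ng/mL calibration with 1/x2 weighting. Noncompartmental analysis on means: AUC by mixed log-linear method, CL = Dose/AUCinf, Vss = CL×MRT.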

[3] = tested on: SH-SY5Y cells; assay: MTT colorimetric cytotoxicity assay; type: cell-based; details: Homo sapiens, 24 h
Procedure, shortened: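 SH-SY5Y cells were grown in DMEM with 10% FBS at 0.1 × 10^5 cells/well for 24 h at 37 °C ([…]/5% CO2) to half-confluence. After a PBS wash and 1 h in serum-free medium, cells received free or nanoparticle test compound (0.05–100 µM) or serum-free medium for 24 h. MTT (1 mg/mL) was added for 4 h; formazan was dissolved in DMSO and read at 540 nm. Viability is expressed as % of control.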

CC(=O)c1c(C)c2cnc(Nc3ccc(N4CCNCC4)cn3)nc2n(C2CCCC2)c1=O [Palbo, Palbociclib]
AUC0 − t ([1]; brain posterior region): 757.5 ng·h/g
AUC0 − t ([1]; cerebellum): 402.5 ng·h/g
AUC0 − t ([1]; frontal cortex): 383.8 ng·h/g
Cmax ([1]; cerebellum): 120 ng/g
Cmax ([1]; frontal cortex): 129 ng/g
Cmax ([1]; kidney): 485 ng/g
Cmax ([1]; liver): 2440 ng/g
Cmax ([1]; lungs): 12700 ng/g
Cmax ([1]; posterior brain region): 162 ng/g
AUC(0-inf) [2]: 1920 ng·h/mL
clearance ([2]; CL, 5 mg/kg IV, rats): 21.8 mL/min/kg
IC50 [3]: 860 nM
